Measured values reported in publication PMC4929832 (Nature, 2016).

Experiments:
PAK4 = PAK4 (Homo sapiens, UniProt O96013); assay: kinase panel; assay type: biochemical
MAPK3 = MAPK3 (Homo sapiens, UniProt P27361); assay: kinase panel; assay type: biochemical
PAK6 = PAK6 (Homo sapiens, UniProt Q9NQU5); assay: kinase panel; assay type: biochemical
RON = RON (Homo sapiens, UniProt Q04912); assay: kinase panel; assay type: biochemical
PDGFR-ALPHA = PDGFR-ALPHA (Homo sapiens, UniProt P16234); assay: kinase panel; assay type: biochemical
PHK-GAMMA2 = PHK-GAMMA2 (Homo sapiens, UniProt P15735); assay: kinase panel; assay type: biochemical
SGK3 = SGK3 (Homo sapiens, UniProt Q96BR1); assay: kinase panel; assay type: biochemical
HIPK2 = HIPK2 (Homo sapiens, UniProt Q9H2X6); assay: kinase panel; assay type: biochemical
BLK = BLK (Homo sapiens, UniProt P51451); assay: kinase panel; assay type: biochemical
PIM2 = PIM2 (Homo sapiens, UniProt Q9P1W9); assay: kinase panel; assay type: biochemical
MSK1 = MSK1 (Homo sapiens, UniProt O75582); assay: kinase panel; assay type: biochemical
INSR = INSR (Homo sapiens, UniProt P06213); assay: kinase panel; assay type: biochemical
EPH-A2 = EPH-A2 (Homo sapiens, UniProt P29317); assay: kinase panel; assay type: biochemical
MST2 = MST2 (Homo sapiens, UniProt Q13188); assay: kinase panel; assay type: biochemical
PKC-ETA = PKC-ETA (Homo sapiens, UniProt P24723); assay: kinase panel; assay type: biochemical
PKC-GAMMA = PKC-GAMMA (Homo sapiens, UniProt P05129); assay: kinase panel; assay type: biochemical
EPH-A4 = EPH-A4 (Homo sapiens, UniProt P54764); assay: kinase panel; assay type: biochemical
ITK = ITK (Homo sapiens, UniProt Q08881); assay: kinase panel; assay type: biochemical
JAK1 = JAK1 (Homo sapiens, UniProt P23458); assay: kinase panel; assay type: biochemical
PKN1 = PKN1 (Homo sapiens, UniProt Q16512); assay: kinase panel; assay type: biochemical
TIE2 = TIE2 (Homo sapiens, UniProt Q02763); assay: kinase panel; assay type: biochemical
EPH-B3 = EPH-B3 (Homo sapiens, UniProt P54753); assay: kinase panel; assay type: biochemical
PLK1 = PLK1 (Homo sapiens, UniProt P53350); assay: kinase panel; assay type: biochemical
JNK3 = JNK3 (Homo sapiens, UniProt P53779); assay: kinase panel; assay type: biochemical
TNK1 = TNK1 (Homo sapiens, UniProt Q13470); assay: kinase panel; assay type: biochemical
CDK2-CYCLINA = CDK2-CYCLINA (Homo sapiens, UniProt P24941); assay: kinase panel; assay type: biochemical
CDK2-CYCLINE = CDK2-CYCLINE (Homo sapiens, UniProt P24941); assay: kinase panel; assay type: biochemical
FGFR4 = FGFR4 (Homo sapiens, UniProt P22455); assay: kinase panel; assay type: biochemical
PAK1 = PAK1 (Homo sapiens, UniProt Q13153); assay: kinase panel; assay type: biochemical
[1] = target: Beta 1 adrenergic receptor (Homo sapiens, UniProt P08588); assay: Beta 1 adrenergic receptor assay; assay type: binding
COX-1 = COX-1 (Homo sapiens, UniProt P23219); assay: COX-1 assay; assay type: biochemical
Muscarinic M2 = Muscarinic M2 (Homo sapiens, UniProt P08172); assay: Muscarinic M2 calcium flux assay with ATP priming; assay type: cell-based
PPARgamma Receptor = PPARgamma Receptor (Homo sapiens, UniProt P37231); assay: PPARgamma Receptor agonist assay; assay type: cell-based
PXR Receptor = PXR Receptor (Homo sapiens, UniProt O75469); assay: PXR Receptor antagonist assay; assay type: cell-based
[2] = target: Pregnane X Receptor (PXR; SXR) (Homo sapiens, UniProt O75469); assay: Pregnane X Receptor; assay type: binding
Serotonin 5HT2A = Serotonin 5HT2A (Homo sapiens, UniProt P28223); assay: Serotonin 5HT2A calcium flux assay; assay type: cell-based
[3] = test system: L858R/T790M/C797S mutant lung tumors (genetically engineered mice); assay: Mouse efficacy study, tumor volume by MRI; assay type: in vivo; details: EAI045 and cetuximab
Outline: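 Transgenic lung tumors were induced at 6 weeks of age: exon19del/T790M mice by doxycycline diet, L858R/T790M/C797S mice by intranasal Ad-Cre. The test compound in 10% NMP/90% PEG-300 was given at 60 mg/kg daily by oral gavage. […] MRI ran at baseline and every 2 weeks, and tumor volume was quantified in 3D at 4 weeks. Cohorts were non-blinded and not randomized.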

[4] = test system: EGFR signaling in L858R/T790M/C797S mice; assay: Pharmacodynamic study, western blotting of tumor nodules; assay type: in vivo, mouse; details: EAI045 in combination with cetuximab, 2 doses
Outline: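 Transgenic mice were induced at 6 weeks: exon19del/T790M by doxycycline diet, L858R/T790M/C797S by intranasal Ad-Cre. […] Tumor nodules were lysed and protein-equalized for western blotting. Bands were detected by HRP chemiluminescence. Multiple independent tumors were analyzed.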

PAK4, sequence (O96013 whole entry): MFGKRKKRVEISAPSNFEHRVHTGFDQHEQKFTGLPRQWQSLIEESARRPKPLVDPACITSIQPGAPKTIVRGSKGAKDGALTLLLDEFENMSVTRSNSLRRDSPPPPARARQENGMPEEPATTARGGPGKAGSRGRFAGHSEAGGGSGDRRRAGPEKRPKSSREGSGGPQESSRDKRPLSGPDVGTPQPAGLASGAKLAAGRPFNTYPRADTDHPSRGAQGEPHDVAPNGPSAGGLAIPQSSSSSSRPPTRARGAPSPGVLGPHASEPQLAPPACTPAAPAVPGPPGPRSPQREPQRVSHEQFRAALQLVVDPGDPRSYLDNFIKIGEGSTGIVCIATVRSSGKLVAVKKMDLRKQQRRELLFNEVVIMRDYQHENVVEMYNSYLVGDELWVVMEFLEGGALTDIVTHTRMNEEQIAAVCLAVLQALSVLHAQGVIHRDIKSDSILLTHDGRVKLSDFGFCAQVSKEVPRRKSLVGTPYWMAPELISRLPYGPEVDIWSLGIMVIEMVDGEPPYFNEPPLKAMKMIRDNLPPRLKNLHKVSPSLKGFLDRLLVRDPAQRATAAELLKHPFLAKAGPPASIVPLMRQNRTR
EPH-A2, sequence (P29317 24-976): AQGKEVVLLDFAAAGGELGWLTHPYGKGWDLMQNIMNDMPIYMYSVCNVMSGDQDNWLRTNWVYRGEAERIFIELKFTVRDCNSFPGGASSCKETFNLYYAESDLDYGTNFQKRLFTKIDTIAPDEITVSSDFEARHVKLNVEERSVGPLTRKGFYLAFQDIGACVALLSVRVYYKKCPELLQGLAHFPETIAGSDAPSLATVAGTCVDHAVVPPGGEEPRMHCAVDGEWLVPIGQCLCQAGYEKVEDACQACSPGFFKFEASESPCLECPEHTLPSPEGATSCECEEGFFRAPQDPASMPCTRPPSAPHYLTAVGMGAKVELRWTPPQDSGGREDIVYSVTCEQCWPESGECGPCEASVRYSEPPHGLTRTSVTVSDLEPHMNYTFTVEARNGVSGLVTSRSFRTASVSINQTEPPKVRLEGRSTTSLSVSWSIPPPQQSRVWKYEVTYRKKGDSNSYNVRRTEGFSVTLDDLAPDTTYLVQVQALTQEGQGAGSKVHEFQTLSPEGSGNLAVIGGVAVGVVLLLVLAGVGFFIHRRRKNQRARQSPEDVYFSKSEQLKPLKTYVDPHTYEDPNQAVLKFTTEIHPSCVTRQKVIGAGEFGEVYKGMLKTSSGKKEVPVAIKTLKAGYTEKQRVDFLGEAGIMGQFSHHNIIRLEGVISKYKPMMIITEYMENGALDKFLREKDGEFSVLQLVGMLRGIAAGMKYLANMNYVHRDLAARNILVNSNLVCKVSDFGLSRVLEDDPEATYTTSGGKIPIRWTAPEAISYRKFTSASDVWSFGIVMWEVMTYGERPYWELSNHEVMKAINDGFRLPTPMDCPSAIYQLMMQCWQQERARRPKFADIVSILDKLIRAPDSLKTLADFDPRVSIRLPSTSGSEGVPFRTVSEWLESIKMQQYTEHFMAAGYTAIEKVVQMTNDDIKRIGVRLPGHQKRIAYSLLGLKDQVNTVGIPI
TIE2, sequence (Q02763 23-1124): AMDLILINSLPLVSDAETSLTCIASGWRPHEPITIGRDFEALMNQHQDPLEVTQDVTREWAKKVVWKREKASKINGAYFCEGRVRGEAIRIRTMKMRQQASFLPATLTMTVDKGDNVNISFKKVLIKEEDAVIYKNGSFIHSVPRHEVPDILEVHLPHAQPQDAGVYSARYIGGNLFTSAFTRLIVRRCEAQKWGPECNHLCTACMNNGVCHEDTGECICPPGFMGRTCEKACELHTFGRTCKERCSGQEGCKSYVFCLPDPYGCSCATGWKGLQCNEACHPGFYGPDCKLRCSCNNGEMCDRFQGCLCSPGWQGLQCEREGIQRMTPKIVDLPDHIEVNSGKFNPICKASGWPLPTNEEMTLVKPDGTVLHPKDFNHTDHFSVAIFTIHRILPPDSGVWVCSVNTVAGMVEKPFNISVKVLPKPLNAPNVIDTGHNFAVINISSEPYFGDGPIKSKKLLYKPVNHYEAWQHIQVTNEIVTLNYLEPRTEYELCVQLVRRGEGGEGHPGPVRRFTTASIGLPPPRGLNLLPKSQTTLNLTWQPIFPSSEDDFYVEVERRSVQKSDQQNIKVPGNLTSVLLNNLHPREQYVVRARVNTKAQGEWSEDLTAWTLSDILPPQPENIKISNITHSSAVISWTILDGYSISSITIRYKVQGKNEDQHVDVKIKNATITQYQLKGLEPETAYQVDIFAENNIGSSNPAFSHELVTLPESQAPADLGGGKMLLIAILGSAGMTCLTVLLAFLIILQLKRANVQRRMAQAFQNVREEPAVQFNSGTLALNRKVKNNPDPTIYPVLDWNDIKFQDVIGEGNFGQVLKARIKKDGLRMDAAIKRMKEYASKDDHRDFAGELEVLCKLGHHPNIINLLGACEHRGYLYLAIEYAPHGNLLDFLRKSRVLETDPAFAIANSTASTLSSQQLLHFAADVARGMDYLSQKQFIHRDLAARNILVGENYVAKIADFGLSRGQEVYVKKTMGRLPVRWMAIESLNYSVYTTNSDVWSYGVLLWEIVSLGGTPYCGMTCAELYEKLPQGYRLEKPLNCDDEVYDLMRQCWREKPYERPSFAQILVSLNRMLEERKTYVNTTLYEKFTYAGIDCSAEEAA
HIPK2, sequence (Q9H2X6 whole entry): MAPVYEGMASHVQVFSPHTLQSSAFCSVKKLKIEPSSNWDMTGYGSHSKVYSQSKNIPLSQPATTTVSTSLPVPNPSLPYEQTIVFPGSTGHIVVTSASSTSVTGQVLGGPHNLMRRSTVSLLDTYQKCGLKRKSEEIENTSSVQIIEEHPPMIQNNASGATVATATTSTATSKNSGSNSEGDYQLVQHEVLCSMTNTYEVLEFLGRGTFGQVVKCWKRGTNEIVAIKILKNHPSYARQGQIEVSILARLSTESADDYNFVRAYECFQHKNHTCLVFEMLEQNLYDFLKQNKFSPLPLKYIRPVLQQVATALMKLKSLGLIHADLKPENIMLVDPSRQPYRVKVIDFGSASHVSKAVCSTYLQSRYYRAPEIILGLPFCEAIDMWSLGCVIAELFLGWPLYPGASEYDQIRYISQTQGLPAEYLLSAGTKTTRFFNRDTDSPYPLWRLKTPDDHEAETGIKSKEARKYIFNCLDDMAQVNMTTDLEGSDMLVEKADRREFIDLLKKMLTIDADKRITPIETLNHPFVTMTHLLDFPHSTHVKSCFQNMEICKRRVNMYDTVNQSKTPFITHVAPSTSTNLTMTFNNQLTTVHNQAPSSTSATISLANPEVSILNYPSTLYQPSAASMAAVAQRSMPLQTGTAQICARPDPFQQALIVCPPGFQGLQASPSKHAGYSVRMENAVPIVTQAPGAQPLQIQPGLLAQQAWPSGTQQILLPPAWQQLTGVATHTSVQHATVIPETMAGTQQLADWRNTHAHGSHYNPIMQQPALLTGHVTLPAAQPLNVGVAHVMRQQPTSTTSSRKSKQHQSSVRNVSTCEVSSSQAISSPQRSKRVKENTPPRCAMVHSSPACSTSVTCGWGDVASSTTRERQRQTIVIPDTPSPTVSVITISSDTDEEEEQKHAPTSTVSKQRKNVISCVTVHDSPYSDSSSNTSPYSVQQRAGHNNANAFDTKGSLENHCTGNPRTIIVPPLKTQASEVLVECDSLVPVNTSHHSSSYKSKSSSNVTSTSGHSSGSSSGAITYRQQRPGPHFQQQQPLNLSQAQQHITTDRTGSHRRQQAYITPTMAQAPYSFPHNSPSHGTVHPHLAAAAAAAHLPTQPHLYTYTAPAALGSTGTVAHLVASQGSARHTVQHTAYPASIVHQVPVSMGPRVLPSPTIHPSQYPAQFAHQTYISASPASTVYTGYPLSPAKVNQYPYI
PXR Receptor, sequence (O75469 whole entry): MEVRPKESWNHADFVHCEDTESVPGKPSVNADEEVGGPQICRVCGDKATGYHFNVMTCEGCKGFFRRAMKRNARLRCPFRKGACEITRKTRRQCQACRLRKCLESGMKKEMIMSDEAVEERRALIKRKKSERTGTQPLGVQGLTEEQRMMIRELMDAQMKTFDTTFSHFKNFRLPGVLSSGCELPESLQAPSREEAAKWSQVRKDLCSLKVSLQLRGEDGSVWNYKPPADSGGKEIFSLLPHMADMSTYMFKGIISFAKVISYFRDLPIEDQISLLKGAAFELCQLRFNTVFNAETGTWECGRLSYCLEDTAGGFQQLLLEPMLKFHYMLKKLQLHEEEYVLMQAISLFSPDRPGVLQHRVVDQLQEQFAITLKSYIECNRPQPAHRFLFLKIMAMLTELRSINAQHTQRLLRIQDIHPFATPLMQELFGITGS
Pregnane X Receptor (PXR; SXR), sequence (O75469 whole entry, species assumed): as the sequence (O75469 whole entry) above
PLK1, sequence (P53350 whole entry): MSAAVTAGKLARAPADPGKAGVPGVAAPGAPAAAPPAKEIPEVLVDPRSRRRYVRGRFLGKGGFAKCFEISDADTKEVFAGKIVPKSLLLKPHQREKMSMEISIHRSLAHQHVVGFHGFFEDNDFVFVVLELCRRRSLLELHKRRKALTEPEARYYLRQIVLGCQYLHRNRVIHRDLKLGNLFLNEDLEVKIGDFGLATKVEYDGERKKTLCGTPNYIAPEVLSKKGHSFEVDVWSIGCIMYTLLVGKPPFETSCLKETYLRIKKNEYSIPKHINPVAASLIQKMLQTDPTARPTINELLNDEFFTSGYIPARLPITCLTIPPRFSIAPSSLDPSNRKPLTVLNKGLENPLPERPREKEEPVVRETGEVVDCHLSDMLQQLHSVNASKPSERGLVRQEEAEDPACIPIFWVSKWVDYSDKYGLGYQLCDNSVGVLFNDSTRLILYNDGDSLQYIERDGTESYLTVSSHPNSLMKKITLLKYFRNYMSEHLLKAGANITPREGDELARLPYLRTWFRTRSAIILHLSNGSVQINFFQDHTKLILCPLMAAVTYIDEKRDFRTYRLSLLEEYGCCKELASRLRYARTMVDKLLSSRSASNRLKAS

O=C(Nc1nccs1)C(c1cc(F)ccc1O)N1Cc2ccccc2C1=O (centres unmarked) [EAI045, 2-(5-fluoro-2-hydroxyphenyl)-2-(1-oxo-2,3-dihydro-1H-isoindol-2-yl)-N-(1,3-thiazol-2-yl)acetamide]
7%: inhibition at 1 µM (EPH-A2) | inhibition at 1 µM (PLK1)
3%: inhibition at 1 µM (BLK)
> 30 µM: IC50 [1] | IC50 (COX-1) | IC50 (Muscarinic M2) | IC50 (PPARgamma Receptor) | IC50 (Serotonin 5HT2A)
7 µM: IC50 [2]
2%: inhibition at 1 µM (HIPK2) | inhibition at 1 µM (PIM2)
0%: inhibition at 1 µM (PAK4) | inhibition at 1 µM (MAPK3) | inhibition at 1 µM (PAK6) | inhibition at 1 µM (RON) | inhibition at 1 µM (PDGFR-ALPHA) | inhibition at 1 µM (PHK-GAMMA2) | inhibition at 1 µM (SGK3) | inhibition at 1 µM (MSK1) | inhibition at 1 µM (INSR) | inhibition at 1 µM (MST2) | inhibition at 1 µM (PKC-ETA) | inhibition at 1 µM (PKC-GAMMA) | inhibition at 1 µM (EPH-A4) | inhibition at 1 µM (ITK) | inhibition at 1 µM (JAK1) | inhibition at 1 µM (PKN1) | inhibition at 1 µM (TIE2) | inhibition at 1 µM (EPH-B3) | inhibition at 1 µM (JNK3) | inhibition at 1 µM (TNK1) | inhibition at 1 µM (CDK2-CYCLINE) | inhibition at 1 µM (FGFR4) | inhibition at 1 µM (PAK1)
> 3 µM: IC50 (PXR Receptor)
1%: inhibition at 1 µM (CDK2-CYCLINA)
marked tumor shrinkage: tumor response [3]
effectively inhibited: phosphorylation of EGFR and downstream signaling proteins in tumors [4]
